We go through 4 molecules from paper PMC4120670 (Kidney International, 2014).

SMILES strings stand for the structures.

The target of series [1] is T1, MATE1 (Homo sapiens, UniProt Q96FL8).
T1 sequence (Q96FL8 1-570): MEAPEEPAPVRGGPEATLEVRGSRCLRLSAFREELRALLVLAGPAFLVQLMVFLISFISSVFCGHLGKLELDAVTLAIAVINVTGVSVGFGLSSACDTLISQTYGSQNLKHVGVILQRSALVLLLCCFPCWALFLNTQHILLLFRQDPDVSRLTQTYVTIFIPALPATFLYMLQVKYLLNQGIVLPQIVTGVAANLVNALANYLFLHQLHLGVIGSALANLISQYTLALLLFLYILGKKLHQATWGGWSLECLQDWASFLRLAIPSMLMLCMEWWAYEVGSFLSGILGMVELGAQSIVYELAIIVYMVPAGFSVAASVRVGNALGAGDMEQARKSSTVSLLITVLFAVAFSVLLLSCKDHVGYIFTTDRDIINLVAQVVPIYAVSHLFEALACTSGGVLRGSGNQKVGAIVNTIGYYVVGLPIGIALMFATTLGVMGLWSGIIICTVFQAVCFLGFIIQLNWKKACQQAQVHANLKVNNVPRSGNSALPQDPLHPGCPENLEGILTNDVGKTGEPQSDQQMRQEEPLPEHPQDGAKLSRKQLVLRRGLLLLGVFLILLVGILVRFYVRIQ
Description: Inhibition of MATE1 transport of tetraethylammonium. The format is cell-based.

Series [2] addresses T1, MATE1. Description: Inhibition of MATE1-mediated creatinine transport. The series is classed as cell-based.
The conditions of series [3]: clinical plasma concentration; cited from earlier work.
For series [4], the target named is T2, OAT3 (Homo sapiens, UniProt Q8TCC7).
T2 sequence (Q8TCC7 1-542): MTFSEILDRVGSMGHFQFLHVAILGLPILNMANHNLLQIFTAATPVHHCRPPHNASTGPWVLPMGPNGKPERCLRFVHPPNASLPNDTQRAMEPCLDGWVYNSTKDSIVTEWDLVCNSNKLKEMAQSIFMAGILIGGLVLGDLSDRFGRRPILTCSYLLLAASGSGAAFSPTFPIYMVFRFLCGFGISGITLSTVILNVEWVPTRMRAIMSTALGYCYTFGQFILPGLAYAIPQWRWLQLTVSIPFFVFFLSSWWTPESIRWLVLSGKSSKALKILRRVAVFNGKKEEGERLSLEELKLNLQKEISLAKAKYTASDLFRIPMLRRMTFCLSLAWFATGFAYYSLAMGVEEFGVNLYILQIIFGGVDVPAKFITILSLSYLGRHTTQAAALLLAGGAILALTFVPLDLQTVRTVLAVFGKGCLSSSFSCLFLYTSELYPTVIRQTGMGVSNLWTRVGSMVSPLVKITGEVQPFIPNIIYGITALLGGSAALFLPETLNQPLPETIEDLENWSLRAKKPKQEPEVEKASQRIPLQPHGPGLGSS
The conditions noted are these: cobicistat 1 μmol/l; HEK293; diclofenac or probenecid 90 μmol/l.

Series [5] concerns the target T3, OAT2 (Homo sapiens, UniProt Q9Y694).
T3 sequence (Q9Y694 1-548): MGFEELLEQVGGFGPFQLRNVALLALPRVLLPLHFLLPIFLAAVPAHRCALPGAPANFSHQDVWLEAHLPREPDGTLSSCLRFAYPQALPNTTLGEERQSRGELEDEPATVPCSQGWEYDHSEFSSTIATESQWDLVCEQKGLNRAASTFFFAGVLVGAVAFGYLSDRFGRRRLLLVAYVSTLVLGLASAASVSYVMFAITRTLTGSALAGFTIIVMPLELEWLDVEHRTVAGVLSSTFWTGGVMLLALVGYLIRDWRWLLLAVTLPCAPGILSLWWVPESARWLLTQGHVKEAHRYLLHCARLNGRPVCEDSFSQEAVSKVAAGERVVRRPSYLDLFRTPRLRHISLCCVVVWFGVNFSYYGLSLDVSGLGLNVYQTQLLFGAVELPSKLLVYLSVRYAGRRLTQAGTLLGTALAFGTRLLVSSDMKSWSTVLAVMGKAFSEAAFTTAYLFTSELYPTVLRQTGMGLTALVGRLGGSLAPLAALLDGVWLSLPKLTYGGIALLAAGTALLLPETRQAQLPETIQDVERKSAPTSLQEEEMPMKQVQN
Description: Inhibition of OAT2 transport of 3′,5′-cyclic GMP. The format is cell-based.

The conditions of series [6]: cited from earlier work.
A further series deals with T4, OCT3 (Homo sapiens, UniProt O75751).
T4 sequence (O75751 1-556): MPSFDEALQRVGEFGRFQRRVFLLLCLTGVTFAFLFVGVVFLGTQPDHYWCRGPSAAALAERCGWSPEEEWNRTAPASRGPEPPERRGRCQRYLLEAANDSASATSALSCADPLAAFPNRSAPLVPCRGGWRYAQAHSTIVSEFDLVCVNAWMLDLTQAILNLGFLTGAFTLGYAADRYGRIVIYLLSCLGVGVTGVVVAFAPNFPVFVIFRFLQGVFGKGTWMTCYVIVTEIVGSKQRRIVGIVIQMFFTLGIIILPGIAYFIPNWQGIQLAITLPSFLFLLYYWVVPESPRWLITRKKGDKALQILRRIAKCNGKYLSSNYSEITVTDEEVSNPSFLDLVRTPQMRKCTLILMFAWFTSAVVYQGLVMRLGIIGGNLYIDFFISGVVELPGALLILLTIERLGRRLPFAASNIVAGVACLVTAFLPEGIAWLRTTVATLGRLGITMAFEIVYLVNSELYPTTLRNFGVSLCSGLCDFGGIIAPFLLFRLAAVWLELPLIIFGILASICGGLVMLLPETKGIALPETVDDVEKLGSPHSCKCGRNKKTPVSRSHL
Nature of the series: Inhibition of OCT3 transport of 1-methyl-4-phenylpyridinium. The format is cell-based. Conditions: for Concentration-dependent inhibition of OCT3-dependent transport: model substrate, curve could not be generated.

For series [7], the target named is T5, MATE2-K (Homo sapiens, UniProt Q86VL8). Description: Inhibition of MATE2-K transport of tetraethylammonium. The format is cell-based.
Series [8] has as its target T6, OCT2 (Homo sapiens, UniProt O15244).
T6 sequence (O15244 1-555): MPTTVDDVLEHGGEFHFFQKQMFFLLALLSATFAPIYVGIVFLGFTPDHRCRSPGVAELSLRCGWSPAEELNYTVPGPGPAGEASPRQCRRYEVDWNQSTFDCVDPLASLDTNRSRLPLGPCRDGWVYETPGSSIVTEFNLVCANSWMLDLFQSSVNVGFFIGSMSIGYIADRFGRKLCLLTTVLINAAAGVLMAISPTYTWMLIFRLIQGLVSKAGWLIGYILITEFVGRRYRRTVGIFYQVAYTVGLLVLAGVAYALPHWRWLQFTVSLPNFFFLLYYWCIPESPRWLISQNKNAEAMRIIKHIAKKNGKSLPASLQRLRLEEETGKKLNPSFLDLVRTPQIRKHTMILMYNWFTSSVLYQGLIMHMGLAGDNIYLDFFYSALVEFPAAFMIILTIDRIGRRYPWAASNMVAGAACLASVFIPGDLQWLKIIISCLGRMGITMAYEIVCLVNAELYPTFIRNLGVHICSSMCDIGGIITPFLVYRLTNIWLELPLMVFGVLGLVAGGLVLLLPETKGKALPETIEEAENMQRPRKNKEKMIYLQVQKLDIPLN
Description: Cobicistat uptake in MDCKII cells transfected with OCT2. Conditions: cobicistat 1 μmol/l; vs nontransfected MDCKII cells; 5% bovine serum albumin. The format is cell-based.

Series [9] deals with human primary proximal tubule cells. Description: Cobicistat uptake in fresh isolated primary proximal tubule cells. The series is classed as cell-based. Conditions: cobicistat 1 μmol/l; cimetidine 1500 μmol/l or probenecid 90 μmol/l.
For series [10] the following is noted: more modest effects, clinical; cited from earlier work.
The target in series [11] is T6, OCT2. Nature of the series: Inhibition of OCT2 transport of tetraethylammonium. The format is cell-based.
The conditions of series [12]: most prominent effects, clinical; cited from earlier work.
The subject of series [13] is MATE2-K. Conditions: read-out: Ki MATE2-K; cited from earlier work.
Series [14] deals with MATE1. The conditions noted are these: read-out: Ki MATE1; cited from earlier work.
Series [15] concerns the target T2, OAT3. The series is classed as cell-based. The conditions noted are these: transiently transfected HEK293 cells; data not shown.
The target in series [16] is T5, MATE2-K. Description: Creatinine transport by MATE2-K in transiently transfected MDCKII cells. The series is classed as cell-based.
Series [17] addresses T3, OAT2. Description: Creatinine transport by OAT2 in transiently transfected MDCKII cells. The series is classed as cell-based.
Series [18] deals with T1, MATE1. Nature of the series: Creatinine transport by MATE1 in transiently transfected MDCKII cells. The series is classed as cell-based. The gist of the method: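 Transiently transfected polarized MDCKII cells were preincubated 20 min in Hank's balanced salt solution with 30 mmol/l NH4Cl. Uptake was started by adding creatinine, 31 μmol/l to 20 mmol/l, to the chamber matching the transporter's apical or basolateral expression. Cells were washed four times with ice-cold PBS and extracted in 1:1 acetonitrile:water. Intracellular substrate was counted radiometrically. Kinetic constants were fitted from concentration dependence over n⩾3 independent experiments.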

The target of series [19] is T2, OAT3. Conditions: human OAT3, transiently transfected HEK293 cells; cited from earlier work.
Series [20] has as its target T6, OCT2. Description: Inhibition of OCT2-dependent metformin transport. The series is classed as cell-based.

T5 sequence (Q86VL8 1-566 isoform Q86VL8-3): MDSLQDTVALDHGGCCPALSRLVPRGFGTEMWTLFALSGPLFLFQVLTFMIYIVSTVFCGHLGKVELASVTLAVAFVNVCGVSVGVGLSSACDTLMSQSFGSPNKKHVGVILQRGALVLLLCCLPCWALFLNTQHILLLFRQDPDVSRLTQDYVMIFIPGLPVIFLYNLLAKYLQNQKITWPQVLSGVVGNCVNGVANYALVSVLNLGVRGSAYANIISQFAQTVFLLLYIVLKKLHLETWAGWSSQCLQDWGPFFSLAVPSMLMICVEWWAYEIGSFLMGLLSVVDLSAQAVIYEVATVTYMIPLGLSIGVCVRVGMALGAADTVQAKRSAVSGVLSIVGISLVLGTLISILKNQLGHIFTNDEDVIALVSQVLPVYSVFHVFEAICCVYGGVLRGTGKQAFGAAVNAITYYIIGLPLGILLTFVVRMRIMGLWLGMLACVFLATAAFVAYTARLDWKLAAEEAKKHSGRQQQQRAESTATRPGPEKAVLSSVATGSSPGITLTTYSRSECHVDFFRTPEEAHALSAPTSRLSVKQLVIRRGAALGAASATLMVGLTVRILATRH

Usually IC50 stands for the concentration needed to halve the response being measured. A higher IC50 goes with a need for much substance. As to `CC(C)c1nc(CN(C)C(=O)N[C@@H](CCN2CCOCC2)C(=O)N[C@H](CC[C@H](Cc2ccccc2)NC(=O)OCc2cncs2)Cc2ccccc2)cs1` [Cobicistat, cobicistat], the IC50 against MATE1 [1] is 1870 ± 220 nM; at MATE1 [2] it was 990 nM; at OAT2 [5], greater than 100000 nM; against OCT3, greater than 100000 nM; against MATE2-K [7], 33500 ± 4200 nM; against OCT2 [11], 24000 ± 4600 nM. Further, the “Bound to plasma proteins” value in series [3] was “over 90%”. On OAT3 [4], the “Inhibitor-sensitive accumulation in cells transfected with OAT3” value is on record as “no inhibitor-sensitive accumulation”. In [6] (clinical), the Maximum plasma concentration was 1.4 µmol/L. In addition, the Renal elimination entry in series [6] (in humans) is “approximately 8%”. The “Concentration-dependent inhibition of OCT3-dependent transport” value at OCT3 is “lack of concentration-dependent inhibition”. In addition, the “Increase in cobicistat accumulation in cells transfected with OCT2” value at OCT2 [8] is recorded as 2.9 fold. Besides, in series [9], the “Transporter-dependent uptake in primary proximal tubule cells” value was “small but reproducible decreases in accumulation in the presence of the transport inhibitors cimetidine or probenecid”. In [10], the Serum creatinine increases was roughly 0.1 mg/dL.

As a reminder, the Ki is a measure of affinity in units of concentration, obtained from inhibition or displacement. For the molecule `CCc1nc(N)nc(N)c1-c1ccc(Cl)cc1` [Pyrimethamine, pyrimethamine], in series [12], the “Decreases in creatinine clearance” value is 15–34 ml/min per 1.73 m^2. In addition, the Ki with MATE2-K [13] was 59 nM; in the series on MATE1 [14] it was 93 nM.

One may read the Km as the substrate concentration at which the rate is half of its maximum. Take `CN1CC(=O)NC1=N` [creatinine]: the “OAT3-dependent transport of creatinine” value at OAT3 [15] was “no OAT3-dependent transport of creatinine was observed”. Moreover, the Vmax at MATE2-K [16] (creatinine transport by MATE2-K) is >20 × 10^4 pmol/min per mRNA copy number; at OAT2 [17] (creatinine transport by OAT2), 117 × 10^4 pmol/min per mRNA copy number; on MATE1 [18] (creatinine transport by MATE1), >2 × 10^4 pmol/min per mRNA copy number. In addition, the Km at MATE2-K [16] (human, transiently transfected MDCKII cells expressing MATE2-K) is greater than 2000 µM; on MATE1 [18] (human, transiently transfected MDCKII cells expressing MATE1), greater than 2000 µM. At OAT2 [17] (physiological creatinine concentration (100 μmol/l), faster than OCT2), the “Transport rate for OAT2 relative to OCT2” value is 4.7 fold. Besides, the “Transport rate for OAT2 relative to OCT3” value at OAT2 [17] (physiological creatinine concentration (100 μmol/l), faster than OCT3) stood at 2.3 fold. Moreover, the “Increase in creatinine accumulation over mock transfection” value on OAT3 [19] was 60%.

On to `C[C@@H]1CCO[C@H]2Cn3cc(C(=O)NCc4ccc(F)cc4F)c(=O)c(O)c3C(=O)N12` [Dolutegravir, dolutegravir], for which the IC50 on MATE1 [1] is 4670 ± 1110 nM; against OAT2 [5] it was greater than 100000 nM; on OCT3, greater than 100000 nM; on MATE2-K [7], greater than 100000 nM; against OCT2 [11], 66 ± 3 nM; against OCT2 [20], 110 nM. Moreover, the “Concentration-dependent inhibition of OAT2-dependent transport” value at OAT2 [5] (model substrate, curve could not be generated) is “lack of concentration-dependent inhibition”. Moreover, at OCT3, the “Concentration-dependent inhibition of OCT3-dependent transport” value is given as “lack of concentration-dependent inhibition”. Besides, in [10], the Serum creatinine increases was roughly 0.1 mg/dL.
